Reference: ChEMBL document CHEMBL1148737, “Quantitative structure-activity relationship studies of [(biphenyloxy)propyl]isoxazole derivatives. Inhibitors of human rhinovirus 2 replication” (J Med Chem, 2007)

Key:
rhinovirus A2 = assay: Antiviral activity against HRV2 in HeLa cells by CPE assay; type: functional; set-up: unit not given here
Method in brief: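 HRV-2 stock grown in HeLa cells. 1-day-old confluent HeLa monolayers were given compound in test medium (2% NCS) plus virus at MOI 0.01 after medium removal. CPE was scored 72 h post-infection by crystal violet uptake, with six uninfected and six infected untreated wells per plate and pleconaril as reference. IC50 was taken from mean dose-response curves of at least three separate experiments.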

[1] = Selectivity index, ratio of CC50 for HeLa cells to IC50 for HRV2; type: functional
Method in brief: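 Computed as CC50 (HeLa, 72 h crystal violet viability) divided by IC50 (HRV-2 CPE inhibition in HeLa, 72 h), both in µg/mL.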

HeLa = assay: Cytotoxicity against human HeLa cells; type: cell-based; set-up: unit not given here
Method in brief: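 2-day-old confluent HeLa monolayers were exposed to serial 2-fold compound dilutions for 72 h at 37 °C, 5% CO2. Cells were fixed and stained with crystal violet formalin, and the dye was extracted and read at 550/630 nm. Viability was expressed as percent of the mean of six mock-treated controls. CC50 is the concentration cutting viability by 50%.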

## Cc1cc(CCCOc2c(C)cc(-c3ccc(-c4ccccc4)cc3)cc2C)on1
Rhinovirus A2
  logIC50: 1.7
[1]
  logSI: 0
HeLa
  logCC50: 1.7

## Cc1cc(CCCOc2c(C)cc(-c3ccc(OC(F)(F)F)cc3)cc2C)on1
Rhinovirus A2
  logIC50: 0.05
[1]
  logSI: 1
HeLa
  logCC50: 1.03

## Cc1cc(CCCOc2c(C)cc(-c3ccccc3C)cc2C)on1
Rhinovirus A2
  logIC50: -1.09
[1]
  logSI: 1.76
HeLa
  logCC50: 0.66

## Cc1cc(CCCOc2c(C)cc(-c3ccc(Br)cc3)cc2C)on1
Rhinovirus A2
  logIC50: -0.15
[1]
  logSI: 0.85
HeLa
  logCC50: 0.68

## Cc1ccc(C)c(-c2cc(C)c(OCCCc3cc(C)no3)c(C)c2)c1
Rhinovirus A2
  logIC50: 1.06
[1]
  logSI: 0.6
HeLa
  logCC50: 1.7

## Cc1cc(CCCOc2c(C)cc(-c3ccc(C=O)cc3)cc2C)on1
Rhinovirus A2
  logIC50: -1.09
[1]
  logSI: 2.09
HeLa
  logCC50: 1

## CC(=O)c1ccc(-c2cc(C)c(OCCCc3cc(C)no3)c(C)c2)cc1
Rhinovirus A2
  logIC50: -0.63
[1]
  logSI: 2.33
HeLa
  logCC50: 1.7

## C=Cc1ccc(-c2cc(C)c(OCCCc3cc(C)no3)c(C)c2)cc1
Rhinovirus A2
  logIC50: -0.9
[1]
  logSI: 3.2
HeLa
  logCC50: 2.3

## Cc1cc(CCCOc2c(C)cc(-c3cc(F)c(F)c(F)c3)cc2C)on1
Rhinovirus A2
  logIC50: -1.46
[1]
  logSI: 3.34
HeLa
  logCC50: 1.88

## Cc1cc(CCCOc2c(C)cc(-c3ccc(F)c(C)c3)cc2C)on1
Rhinovirus A2
  logIC50: -1.82
[1]
  logSI: 3.1
HeLa
  logCC50: 1.28

## Cc1cc(CCCOc2c(C)cc(-c3cc(C(F)(F)F)cc(C(F)(F)F)c3)cc2C)on1
Rhinovirus A2
  logIC50: 1.7
[1]
  logSI: 0
HeLa
  logCC50: 1.7

## Cc1cc(CCCOc2c(C)cc(-c3cccc(F)c3)cc2C)on1
Rhinovirus A2
  logIC50: -1.4
[1]
  logSI: 2.36
HeLa
  logCC50: 0.96

## Cc1cc(CCCOc2c(C)cc(-c3ccc(C(F)(F)F)cc3)cc2C)on1
Rhinovirus A2
  logIC50: -0.97
[1]
  logSI: 2.05
HeLa
  logCC50: 1.08

## Cc1cc(CCCOc2c(C)cc(-c3cccc([N+](=O)[O-])c3)cc2C)on1
Rhinovirus A2
  logIC50: -1.47
[1]
  logSI: 2.25
HeLa
  logCC50: 0.79

## Cc1cc(CCCOc2c(C)cc(-c3ccc(F)cc3F)cc2C)on1
Rhinovirus A2
  logIC50: -2.3
[1]
  logSI: 3.2
HeLa
  logCC50: 0.9

## COc1cc(-c2cc(C)c(OCCCc3cc(C)no3)c(C)c2)cc(OC)c1OC
Rhinovirus A2
  logIC50: -0.54
[1]
  logSI: 1.53
HeLa
  logCC50: 1

## Cc1cc(CCCOc2c(C)cc(-c3ccc(C)c(C)c3)cc2C)on1
Rhinovirus A2
  logIC50: -1.31
[1]
  logSI: 1.97
HeLa
  logCC50: 0.66

## Cc1cc(CCCOc2c(C)cc(-c3cccc(C(F)(F)F)c3)cc2C)on1
Rhinovirus A2
  logIC50: -1.24
[1]
  logSI: 2.32
HeLa
  logCC50: 1.08

## Cc1cc(CCCOc2c(C)cc(-c3cccc4ccccc34)cc2C)on1
Rhinovirus A2
  logIC50: -0.2
[1]
  logSI: 1.16
HeLa
  logCC50: 0.96

## Cc1cc(CCCOc2c(C)cc(-c3ccc(F)cc3)cc2C)on1
Rhinovirus A2
  logIC50: -2.05
[1]
  logSI: 3.74
HeLa
  logCC50: 1.7

## Cc1cc(CCCOc2c(C)cc(-c3noc(C(F)(F)F)n3)cc2C)on1 [PLECONARIL]
Rhinovirus A2
  logIC50: -1.7
[1]
  logSI: 2.8
HeLa
  logCC50: 1.1
